The values below come from ChEMBL document CHEMBL4765334, “Chemical profiling of HIV-1 capsid-targeting antiviral PF74” (Eur J Med Chem, 2020).

The subject of series [1] is Human immunodeficiency virus 1. Description: Antiviral activity against HIV1 NL4-3 infected in human TZM-GFP cells assessed as number of GFP positive cells incubated for 48 hrs by imaging reader. Conditions: Human immunodeficiency virus 1, NL4-3, TZM. It is filed as functional, organism-based. Put shortly:
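TZM-GFP cells seeded 1 × 10^4/well and given increasing compound concentrations 24 h later; infected with HIV-1 NL4-3 (MOI = 1) after a further 24 h. Read-out after 48 h: GFP-positive cell counts (LTR-driven) versus DMSO controls. EC50 fitted as log(inhibitor) vs normalized response, variable slope, per experiment and averaged; mean ± SD, duplicates, at least two independent experiments.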

Series [2] has as its system TZM. The series is described as follows: (§1) Cytotoxicity against human TZM-GFP cells incubated for 72 hrs by XTT assay. The series is classed as cell-based. Conditions: tzm, 72 h. Put shortly:
(§2)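 TZM-GFP cells seeded at 1 × 10^4 per well and exposed continuously to increasing compound concentrations for 72 h. Viable cell number read by XTT proliferation kit. CC50 fitted as log(inhibitor) vs normalized response, variable slope, per independent assay and averaged. Run in duplicate, at least two independent experiments, reported as mean ± standard deviation.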
(In general: Formazan colour is commonly taken as a measure of viable cells.)

Series [3] deals with Human immunodeficiency virus 1. Description: Binding affinity to covalently-crosslinked hexameric HIV1 capsid protein A14C/E45C/W184A/M185A mutant expressed in Escherichia coli BL21(DE3)RIL assessed as change in melting temperature at 20 uM incubated for 30 mins by thermal shift dye based fluorescence analysis. The method in brief:
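Thermal shift: 15 μM CA121 in 50 mM sodium phosphate pH 8.0 with Sypro Orange and compound at 20 μM final or DMSO control. Heated 25 to 95 °C at 0.2 °C/10 s; fluorescence Ex 475–500, Em 520–590 nm. ΔTm = Tm(compound) − T0(DMSO) for CA hexamer melting.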

Series [4] can be described thus: Stability of the compound in human plasma assessed as half life incubated for 3 hrs by LC-MS/MS analysis. The series is classed as ADME, cell-free.
Series [5] is described as follows: Stability of the compound in mouse plasma assessed as half life incubated for 3 hrs by LC-MS/MS analysis. It is filed as ADME, cell-free.
Series [6] in a line: Metabolic stability at phase 1 in human liver microsomes assessed as half life at 1 uM by LC-MS/MS analysis. The series is classed as ADME, Microsome. In general terms: Microsomes from liver hold many membrane-bound enzymes, among them those of drug oxidation.
Series [7] can be described thus: Metabolic stability at phase 1 in mouse liver microsomes assessed as half life at 1 uM by LC-MS/MS analysis. It is filed as ADME, Microsome. Conditions: microsomes, 1 µM.
Series [8] can be described thus: Metabolic stability at phase 1 in human liver microsomes assessed as half life at 1 uM in presence of Cobi-cistat CYP3A inhibitor by LC-MS/MS analysis. The series is classed as ADME, Microsome.
Series [9] in a line: Metabolic stability at phase 1 in mouse liver microsomes assessed as half life at 1 uM in presence of Cobi-cistat CYP3A inhibitor by LC-MS/MS analysis. It is filed as ADME, Microsome.
Series [10] in a line: as §1. Conditions: TZM-GFP cells. The series is classed as cell-based. Put shortly:
as §2

The subject of series [11] is Human immunodeficiency virus 1. Description: Antiviral activity against HIV1 NL4-3 infected in human TZM-GFP cells assessed as number of GFP positive cells at 2 uM incubated for 48 hrs by imaging reader. It is filed as functional. Conditions: Human immunodeficiency virus 1, NL4-3, TZM. The method in brief: (§3)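 TZM-GFP cells seeded 1 × 10^4/well; after 24 h medium replaced with compound at the stated single concentration, then 24 h later infected with HIV-1 (MOI = 1). After 48 h, GFP-positive cells counted by imaging and percent inhibition determined versus DMSO controls. Duplicate wells, at least two independent experiments.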

Series [12] relates to Human immunodeficiency virus 1. Description: Antiviral activity against HIV1 NL4-3 infected in human TZM-GFP cells assessed as number of GFP positive cells at 20 uM incubated for 48 hrs by imaging reader. The series is classed as functional. Conditions: Human immunodeficiency virus 1, NL4-3, TZM. The method in brief:
as §3

In the case of `CN(C(=O)[C@H](Cc1ccccc1)NC(=O)Cc1c[nH]c2ccccc12)c1ccc(Br)cc1`, the concentration for a half-maximal effect (EC50) in series [1] was 0.14 µM. In [2], this molecule yielded a cytotoxic concentration (CC50) of 45 µM. In addition, the ΔTm in [3] was determined as 8.3 °C. The t1/2 in [4] was over 6 h; in series [5] it was over 6 h; in series [6], 2.1 min; in [7], 42 s; in [8] it was 2.18 h; in [9], 0.867 h.

Consider `CN(C(=O)[C@H](Cc1ccccc1)NC(=O)Cc1c[nH]c2ccccc12)c1ccccc1`, for which the EC50 in series [1] stood at 0.46 µM. In series [10], the CC50 at 72 h is over 100 µM. Besides, the ΔTm in series [3] was found to be 6.1 °C.

In the case of `CN(C(=O)[C@H](Cc1ccccc1)NC(=O)Cc1c[nH]c2ccccc12)c1cccc(Cl)c1`, in series [11], the inhibition at 2 µM amounted to 38%. For the same molecule, in series [12], the inhibition at 20 µM turned out to be 99.5%. The molecule also yielded a half-maximal cytotoxic concentration (CC50) in [2] of under 50 µM. Moreover, the shift in melting temperature (ΔTm) in series [3] turned out to be 4.9 °C.

In the case of `Cc1[nH]c2ccccc2c1CC(=O)N[C@@H](Cc1ccccc1)C(=O)N(C)c1cccc(Cl)c1`, the EC50 in series [1] was determined as 1.2 µM. The molecule further returned a CC50 at 72 h in [10] of under 50 µM. Moreover, the ΔTm in series [3] stood at 7.6 °C.

For `CCN(C(=O)[C@H](Cc1ccccc1)NC(=O)Cc1c(C)n(C(C)C)c2ccccc12)c1ccccc1`, in [11], the inhibition at 2 µM was determined as 39%. The inhibition at 20 µM in series [12] came out at 99.7%. In addition, the CC50 in series [2] stood at 23 µM. Moreover, the shift in melting temperature (ΔTm) in [3] came to 7 °C.

As to `Cc1[nH]c2ccccc2c1CC(=O)N[C@@H](Cc1ccccc1)C(=O)N1CCC[C@H]1C(=O)Nc1ccccc1`, in [1], the EC50 is over 20 µM. This molecule also had a CC50 at 72 h in series [10] of over 50 µM. For the same molecule, the ΔTm in series [3] was found to be 0.6 °C.

Consider `Cc1cccc(N(C)C(=O)[C@H](Cc2ccccc2)NC(=O)Cc2c[nH]c3ccccc23)c1`, for which the inhibition at 2 µM in [11] was 37%. Besides, in series [12], the inhibition at 20 µM was 98%. For the same molecule, in series [2], the CC50 is over 50 µM. Moreover, the ΔTm in series [3] turned out to be 1.6 °C.

Turning to `Cc1[nH]c2ccccc2c1CC(=O)N[C@@H](Cc1cccc(Br)c1)C(=O)N(C)c1ccccc1`, the inhibition at 2 µM in series [11] was 0%. Further, the inhibition at 20 µM in series [12] amounted to 94%. In addition, the CC50 in [2] was under 50 µM. The ΔTm in series [3] stood at 3.4 °C.

Consider `CN(C(=O)[C@H](Cc1ccccc1)NC(=O)Cc1c[nH]c2ccccc12)c1cccc(C(F)(F)F)c1`, for which, in [11], the inhibition at 2 µM came to 16%. In addition, in series [12], the inhibition at 20 µM came to 96%. The same molecule yielded a half-maximal cytotoxic concentration (CC50) in [2] of under 50 µM. In addition, the thermal shift (ΔTm) in series [3] was determined as 2.8 °C.

`CN(C(=O)[C@H](Cc1ccccc1)NC(=O)CCc1c[nH]c2ccccc12)c1ccccc1`: the inhibition at 2 µM in series [11] was 0%. For the same molecule, the inhibition at 20 µM in series [12] stood at 98%. The CC50 in [2] is over 50 µM. The ΔTm in [3] came to 2.3 °C.

In the case of `CN(C(=O)[C@H](Cc1ccccc1)NC(=O)Cc1c[nH]c2ccccc12)c1cccc(F)c1`, in series [11], the inhibition at 2 µM came to 39%. Also, in series [12], the inhibition at 20 µM is 97%. In series [10], this molecule came in with a CC50 at 72 h of 50 µM. Besides, the ΔTm in [3] was determined as 2.5 °C.

With `COc1cccc(N(C)C(=O)[C@H](Cc2ccccc2)NC(=O)Cc2c[nH]c3ccccc23)c1`, the inhibition at 2 µM in series [11] was determined as 41%. In addition, the inhibition at 20 µM in series [12] is 97%. The molecule further returned a CC50 in series [2] of over 50 µM. Also, the ΔTm in [3] came to 1.3 °C.

A word on the EC50: it is the concentration giving half of the maximal effect. What is called CC50 is the concentration at which the toxic effect on the cells reaches its halfway point. High values mean better tolerance by the cells, low ones harm at low concentration. By ΔTm is commonly meant the shift of the melting midpoint relative to a reference. One may read the inhibition as how much of the control response was suppressed.
